Reference: ChEMBL document CHEMBL1156892, “Synthesis and in vitro evaluation of bisphosphonated glycopeptide prodrugs for the treatment of osteomyelitis” (Bioorg Med Chem Lett, 2010)
Converted amounts (≈) assume the structure as drawn.

Legend:
Oryctolagus cuniculus = species: Oryctolagus cuniculus; assay: Binding affinity to rabbit bone assessed as drug level bound to bone powder at 0.25 to 4 ug/ml after 24 hrs; type: tissue-based; conditions: Bone element
Staphylococcus aureus [1] = assay: Antibacterial activity against Staphylococcus aureus ATCC 13709 in cation adjusted Mueller-Hinton broth by […] assay; type: functional
Procedure, shortened: (§1)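 MIC determination against S. aureus ATCC13709. Medium is cation-adjusted Mueller-Hinton broth, alone or supplemented with mouse, human or rat serum as specified per line.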

Staphylococcus aureus [2] = assay: Antibacterial activity against Staphylococcus aureus ATCC 13709 in cation adjusted Mueller-Hinton broth by […] assay in presence of 50% mouse serum; type: functional; procedure, shortened: as §1
Staphylococcus aureus [3] = assay: Antibacterial activity against Staphylococcus aureus ATCC 13709 in cation adjusted Mueller-Hinton broth by […] assay in presence of 50% human serum; type: functional; procedure, shortened: as §1
Staphylococcus aureus [4] = assay: Antibacterial activity against Staphylococcus aureus ATCC 13709 in cation adjusted Mueller-Hinton broth by […] assay in presence of 50% rat serum; type: functional; procedure, shortened: as §1
[5] = Stability in phosphate buffered saline assessed as conversion of drug to oritavancin after 24 hrs; type: physicochemical; conditions: buffer, BLD = below limit of detection
Procedure, shortened: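 Prodrugs incubated 24 h in phosphate-buffered saline. Regeneration of parent drug is expressed as % conversion. Parallel incubations were run in 50% rat or human serum diluted in PBS to assess enzymatic cleavage.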

Streptococcus pneumoniae = assay: Antibacterial activity against Streptococcus pneumoniae ATCC 700902 by agar diffusion assay; type: functional
Staphylococcus aureus [6] = assay: Antibacterial activity against Staphylococcus aureus ATCC 13709 in cation adjusted Mueller-Hinton broth by […] assay in absence of polysorbate-80; type: functional
Procedure, shortened: (§2)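 MIC against S. aureus ATCC13709 in cation-adjusted Mueller-Hinton broth, alone or with mouse, human or rat serum, run without polysorbate-80 in the medium.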

Staphylococcus aureus [7] = assay: Antibacterial activity against Staphylococcus aureus ATCC 13709 in cation adjusted Mueller-Hinton broth by […] assay in presence of 50% mouse serum in absence of polysorbate-80; type: functional; procedure, shortened: as §2
Staphylococcus aureus [8] = assay: Antibacterial activity against Staphylococcus aureus ATCC 13709 in cation adjusted Mueller-Hinton broth by […] assay in presence of 50% human serum in absence of polysorbate-80; type: functional; procedure, shortened: as §2
Staphylococcus aureus [9] = assay: Antibacterial activity against Staphylococcus aureus ATCC 13709 in cation adjusted Mueller-Hinton broth by […] assay in presence of 50% rat serum in absence of polysorbate-80; type: functional; procedure, shortened: as §2

SMILES | Activity (Oryctolagus cuniculus) [%] | MIC (Staphylococcus aureus [1]) [µg/mL] | MIC (Staphylococcus aureus [2]) [µg/mL] | MIC (Staphylococcus aureus [3]) [µg/mL] | MIC (Staphylococcus aureus [4]) [µg/mL] | Activity [5] | MIC (Streptococcus pneumoniae) [µg/mL] | MIC (Staphylococcus aureus [6]) [µg/mL] | MIC (Staphylococcus aureus [7]) [µg/mL] | MIC (Staphylococcus aureus [8]) [µg/mL] | MIC (Staphylococcus aureus [9]) [µg/mL]
CN[C@H](CC(C)C)C(=O)N[C@H]1C(=O)N[C@@H](CC(N)=O)C(=O)N[C@H]2C(=O)N[C@H]3C(=O)N[C@H](C(=O)N[C@H](C(=O)OCC(=O)Nc4ccc(CC(P(=O)(O)O)P(=O)(O)O)cc4)c4cc(O)cc(O)c4-c4cc3ccc4O)[C@H](O)c3cc(Cl)c(c(Cl)c3)Oc3cc2cc(c3O[C@H]2O[C@@H](CO)[C@@H](O)[C@H](O)[C@H]2O[C@@H]2C[C@@](C)(N)[C@@H](O)[C@@H](C)O2)Oc2ccc(cc2Cl)[C@H]1O | 96.7 | 16 (≈ 8.86 µM) | 16 | 16 | 32 | – | – | – | – | – | –
CC(C)C[C@H](C(=O)N[C@H]1C(=O)N[C@@H](CC(N)=O)C(=O)N[C@H]2C(=O)N[C@H]3C(=O)N[C@H](C(=O)N[C@H](C(=O)O)c4cc(O)cc(O)c4-c4cc3ccc4O)[C@H](O[C@H]3C[C@](C)(N)[C@@H](O)[C@H](C)O3)c3cc(Cl)c(c(Cl)c3)Oc3cc2cc(c3O[C@H]2O[C@@H](CO)[C@@H](O)[C@H](O)[C@H]2O[C@@H]2C[C@@](C)(NCc3ccc(-c4ccc(Cl)cc4)cc3)[C@@H](O)[C@@H](C)O2)Oc2ccc(cc2Cl)[C@H]1O)N(C)C(=O)OCOC(=O)CCC(P(=O)(O)O)P(=O)(O)O | 96.9 | 8 (≈ 3.75 µM) | 0.5 | 4 | 1 | – | – | – | – | – | –
CC(C)C[C@H](C(=O)N[C@H]1C(=O)N[C@@H](CC(N)=O)C(=O)N[C@H]2C(=O)N[C@H]3C(=O)N[C@H](C(=O)N[C@H](C(=O)O)c4cc(O)cc(O)c4-c4cc3ccc4O)[C@H](O[C@H]3C[C@](C)(N)[C@@H](O)[C@H](C)O3)c3cc(Cl)c(c(Cl)c3)Oc3cc2cc(c3O[C@H]2O[C@@H](CO)[C@@H](O)[C@H](O)[C@H]2O[C@@H]2C[C@@](C)(NCc3ccc(-c4ccc(Cl)cc4)cc3)[C@@H](O)[C@@H](C)O2)Oc2ccc(cc2Cl)[C@H]1O)N(C)C(=O)OCOC(=O)CCCC(P(=O)(O)O)P(=O)(O)O | 99.9 | 32 (≈ 14.9 µM) | 32 | > 32 | 32 | BLD | – | – | – | – | –
CN[C@H](CC(C)C)C(=O)N[C@H]1C(=O)N[C@@H](CC(N)=O)C(=O)N[C@H]2C(=O)N[C@H]3C(=O)N[C@H](C(=O)N[C@H](C(=O)OCC(=O)NC(P(=O)(O)O)P(=O)(O)O)c4cc(O)cc(O)c4-c4cc3ccc4O)[C@H](O)c3cc(Cl)c(c(Cl)c3)Oc3cc2cc(c3O[C@H]2O[C@@H](CO)[C@@H](O)[C@H](O)[C@H]2O[C@@H]2C[C@@](C)(N)[C@@H](O)[C@@H](C)O2)Oc2ccc(cc2Cl)[C@H]1O | 96.5 | 16 (≈ 9.33 µM) | 16 | 8 | 32 | – | – | – | – | – | –
CN[C@H](CC(C)C)C(=O)N[C@H]1C(=O)N[C@@H](CC(N)=O)C(=O)N[C@H]2C(=O)N[C@H]3C(=O)N[C@H](C(=O)N[C@H](C(=O)O)c4cc(O)cc(O)c4-c4cc3ccc4O)[C@H](O[C@H]3C[C@](C)(N)[C@@H](O)[C@H](C)O3)c3ccc(c(Cl)c3)Oc3cc2cc(c3O[C@@H]2O[C@H](CO)[C@@H](O)[C@H](O)[C@H]2O[C@H]2C[C@](C)(NCc3ccc(-c4ccc(Cl)cc4)cc3)[C@@H](O)[C@H](C)O2)Oc2ccc(cc2Cl)[C@H]1O [ORITAVANCIN] | – | – | – | – | – | – | 0.001 (≈ 0.000558 µM) | 0.5 (≈ 0.279 µM) | 2 | 1 | 0.25
CC(C)C[C@H](C(=O)N[C@H]1C(=O)N[C@@H](CC(N)=O)C(=O)N[C@H]2C(=O)N[C@H]3C(=O)N[C@H](C(=O)N[C@H](C(=O)O)c4cc(O)cc(O)c4-c4cc3ccc4O)[C@H](O[C@H]3C[C@](C)(N)[C@@H](O)[C@H](C)O3)c3cc(Cl)c(c(Cl)c3)Oc3cc2cc(c3O[C@H]2O[C@@H](CO)[C@@H](O)[C@H](O)[C@H]2O[C@@H]2C[C@@](C)(NCc3ccc(-c4ccc(Cl)cc4)cc3)[C@@H](O)[C@@H](C)O2)Oc2ccc(cc2Cl)[C@H]1O)N(C)C(=O)CCC(P(=O)(O)O)P(=O)(O)O | 99.8 | > 32 | > 32 | > 32 | > 32 | – | – | – | – | – | –
CC(C)C[C@H](C(=O)N[C@H]1C(=O)N[C@@H](CC(N)=O)C(=O)N[C@H]2C(=O)N[C@H]3C(=O)N[C@H](C(=O)N[C@H](C(=O)O)c4cc(O)cc(O)c4-c4cc3ccc4O)[C@H](O[C@H]3C[C@](C)(N)[C@@H](O)[C@H](C)O3)c3cc(Cl)c(c(Cl)c3)Oc3cc2cc(c3O[C@H]2O[C@@H](CO)[C@@H](O)[C@H](O)[C@H]2O[C@@H]2C[C@@](C)(NCc3ccc(-c4ccc(Cl)cc4)cc3)[C@@H](O)[C@@H](C)O2)Oc2ccc(cc2Cl)[C@H]1O)N(C)C(=O)CC(P(=O)(O)O)P(=O)(O)O | 99.9 | 32 (≈ 15.7 µM) | 4 | 32 | 4 | – | – | – | – | – | –
CN[C@H](CC(C)C)C(=O)N[C@H]1C(=O)N[C@@H](CC(N)=O)C(=O)N[C@H]2C(=O)N[C@H]3C(=O)N[C@H](C(=O)N[C@H](C(=O)OCC(=O)Nc4ccc(CC(P(=O)(O)O)P(=O)(O)O)cc4)c4cc(O)cc(O)c4-c4cc3ccc4O)[C@H](O[C@H]3C[C@](C)(N)[C@@H](O)[C@H](C)O3)c3cc(Cl)c(c(Cl)c3)Oc3cc2cc(c3O[C@H]2O[C@@H](CO)[C@@H](O)[C@H](O)[C@H]2O[C@@H]2C[C@@](C)(NCc3ccc(-c4ccc(Cl)cc4)cc3)[C@@H](O)[C@@H](C)O2)Oc2ccc(cc2Cl)[C@H]1O | – | > 32 | 8 | > 32 | 8 | – | – | – | – | – | –
CN[C@H](CC(C)C)C(=O)N[C@H]1C(=O)N[C@@H](CC(N)=O)C(=O)N[C@H]2C(=O)N[C@H]3C(=O)N[C@H](C(=O)N[C@H](C(=O)OCC(=O)NC(P(=O)(O)O)P(=O)(O)O)c4cc(O)cc(O)c4-c4cc3ccc4O)[C@H](O[C@H]3C[C@](C)(N)[C@@H](O)[C@H](C)O3)c3cc(Cl)c(c(Cl)c3)Oc3cc2cc(c3O[C@H]2O[C@@H](CO)[C@@H](O)[C@H](O)[C@H]2O[C@@H]2C[C@@](C)(NCc3ccc(-c4ccc(Cl)cc4)cc3)[C@@H](O)[C@@H](C)O2)Oc2ccc(cc2Cl)[C@H]1O | 97.6 | 16 (≈ 7.77 µM) | 2 | 32 | 2 | – | – | – | – | – | –
